Tests used:
[1] = Ratio of fAUC (0 to 24 hrs) in liver to plasma in Sprague-Dawley rat at 10 mg/kg, po; assay type: ADME, organism-based; parameters: dose 10 mg/kg, route oral; details: liver and plasma
In short: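 Sprague-Dawley rats given a single oral dose (10 or 25 mg/kg). Free drug measured in liver and plasma at 0, 0.5, 1, 2, 3, 4, 7 and 24 h, n = 3/time point.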

Plasma [2] = assay: fAUC (0 to infinity) in human plasma at 160 mg administered as single dose; assay type: ADME, cell-free
In short: (§1)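 Phase 1 single ascending oral dose in healthy volunteers, with N per dose group. Total plasma Cmax and AUC(0-∞) were measured. Free-drug exposures were derived from these using plasma protein binding (human plasma fu measured at 0.5 μg/mL).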

Canis familiaris [3] = assay: fAUC (0 to 24 hrs) in dog at 5 mg/kg, po; assay type: ADME, organism-based, Canis lupus familiaris; parameters: dose 5 mg/kg, route oral; details: in vivo
In short: (§2)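 Rat and dog given 1 mg/kg iv, or po at 10 mg/kg (rat) or 5 mg/kg (dog). Plasma sampled to 24 h. AUC(0-24) as free drug using plasma protein binding values. Geometric mean of n = 2 animals/group; dog po n = 3 or n = 1.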

Canis familiaris [4] = assay: fAUC (0 to 24 hrs) in dog at 1 mg/kg, iv; assay type: ADME, organism-based, Canis lupus familiaris; parameters: dose 1 mg/kg, route intravenous; details: in vivo; in short: as §2
Homo sapiens [5] = assay: Inhibition of HMG-CoA reductase in human assessed as decrease in AUC (0 to 24 hrs) of mevalonate level in plasma at 1 mg administered as single dose relative to control; assay type: functional
[6] = Half life in dog at 1 mg/kg, iv; assay type: ADME, organism-based, Canis lupus familiaris; parameters: dose 1 mg/kg, route intravenous; details: in vivo
In short: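 Intravenous 1 mg/kg dose in rat or dog. Terminal half-life was derived from plasma concentrations and is reported as the geometric mean of n = 2 animals per group.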

Homo sapiens [7] = assay: Inhibition of HMG-CoA reductase in human assessed as decrease in AUC (0 to 24 hrs) of mevalonate level in plasma at 160 mg administered as single dose relative to control; assay type: functional
Homo sapiens [8] = assay: Inhibition of HMG-CoA reductase in human assessed as decrease in AUC (0 to 24 hrs) of mevalonate level in plasma at 40 mg administered as single dose relative to control; assay type: functional
[9] = Volume of distribution at steady state in dog at 1 mg/kg, iv; assay type: ADME, organism-based, Canis lupus familiaris; parameters: dose 1 mg/kg, route intravenous; details: in vivo, read-out: Vdss; in short: as §2
[10] = target: T1, 3-hydroxy-3-methylglutaryl-coenzyme A reductase (Rattus norvegicus, UniProt P51639); assay: Inhibition of HMG-CoA reductase in Sprague-Dawley rat liver microsomes using [14C]HMG-CoA as substrate preincubated for 0.5 hrs before substrate addition measured after 0.75 hrs by beta scintillation counting; parameters: species or system Microsome
T1 sequence (P51639 whole entry): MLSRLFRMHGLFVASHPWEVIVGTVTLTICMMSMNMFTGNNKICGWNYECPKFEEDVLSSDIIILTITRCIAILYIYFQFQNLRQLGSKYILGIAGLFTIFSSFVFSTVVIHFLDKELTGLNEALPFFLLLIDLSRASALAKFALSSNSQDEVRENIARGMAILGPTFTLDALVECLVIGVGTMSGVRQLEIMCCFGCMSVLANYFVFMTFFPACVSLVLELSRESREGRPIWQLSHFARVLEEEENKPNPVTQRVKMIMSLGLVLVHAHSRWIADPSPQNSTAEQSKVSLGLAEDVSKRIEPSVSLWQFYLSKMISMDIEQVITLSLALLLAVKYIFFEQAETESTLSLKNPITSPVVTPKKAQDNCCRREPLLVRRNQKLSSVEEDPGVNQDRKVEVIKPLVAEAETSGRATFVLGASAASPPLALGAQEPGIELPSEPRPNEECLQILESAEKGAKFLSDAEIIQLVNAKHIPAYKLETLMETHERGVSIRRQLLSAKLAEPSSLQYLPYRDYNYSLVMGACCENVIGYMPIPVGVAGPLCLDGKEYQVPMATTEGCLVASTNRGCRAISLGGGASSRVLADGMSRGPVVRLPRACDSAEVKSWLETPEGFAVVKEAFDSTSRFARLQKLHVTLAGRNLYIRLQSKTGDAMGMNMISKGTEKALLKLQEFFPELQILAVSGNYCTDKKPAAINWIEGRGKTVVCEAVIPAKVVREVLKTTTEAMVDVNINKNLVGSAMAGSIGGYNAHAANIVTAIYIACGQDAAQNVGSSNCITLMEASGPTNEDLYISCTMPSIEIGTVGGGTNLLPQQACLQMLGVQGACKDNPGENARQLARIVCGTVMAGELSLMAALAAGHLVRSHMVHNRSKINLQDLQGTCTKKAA
In short: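 Enzyme inhibition was measured in an HMG-CoA reductase preparation from rat microsomes. IC50 is reported as mean ± SEM of n ≥ 2 independent determinations.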

[11] = Volume of distribution at steady state in rat at 1 mg/kg, iv; assay type: ADME, organism-based; parameters: dose 1 mg/kg, route intravenous; details: in vivo, read-out: Vdss; in short: as §2
Plasma [12] = assay: fCmax in human plasma at 5 mg administered as single dose; assay type: ADME, cell-free; in short: as §1
[13] = Terminal half life in human plasma at 80 mg administered as single dose; assay type: ADME, cell-free; details: read-out: beta t1/2 (converted)
Rattus norvegicus [14] = assay: fCmax in rat at 10 mg/kg, po; assay type: ADME, organism-based; parameters: dose 10 mg/kg, route oral; details: in vivo
In short: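 Single po dose: rat 10 mg/kg (n = 2), dog 5 mg/kg (n = 1 or 3 animals). Values are geometric means. Cmax is given as free drug concentration using plasma protein binding values, which were determined at 0.5 μg/mL.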

[15] = Terminal half life in human plasma at 1 mg administered as single dose; assay type: ADME, cell-free; details: read-out: beta t1/2 (converted)
[16] = Systemic plasma clearance in rat at 1 mg/kg, iv; assay type: ADME, organism-based; parameters: dose 1 mg/kg, route intravenous; in short: as §2
[17] = Systemic plasma clearance in dog at 1 mg/kg, iv; assay type: ADME, organism-based, Canis lupus familiaris; parameters: dose 1 mg/kg, route intravenous; in short: as §2
Rattus norvegicus [18] = assay: fAUC (0 to 24 hrs) in rat at 10 mg/kg, po; assay type: ADME, organism-based; parameters: dose 10 mg/kg, route oral; details: in vivo; in short: as §2
[19] = Cmax in human plasma at 20 mg administered as single dose; assay type: ADME, organism-based; parameters: dose 20 mg
In short: (§3)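 Phase 1 single ascending oral dose in healthy volunteers, about 5–6 subjects per dose. Total plasma drug Cmax and AUC(0-∞) were measured. Free-drug exposures were derived using plasma protein binding.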

[20] = Oral bioavailability in dog at 5 mg/kg; assay type: ADME, organism-based, Canis lupus familiaris; details: in vivo; in short: as §2
Plasma [21] = assay: fCmax in human plasma at 320 mg administered as single dose; assay type: ADME, cell-free; in short: as §1
[22] = AUC (0 to infinity) in human plasma at 10 mg administered as single dose; assay type: ADME, cell-free; parameters: dose 10 mg, time infinity; in short: as §3
[23] = AUC (0 to infinity) in human plasma at 240 mg administered as single dose; assay type: ADME, cell-free; parameters: dose 240 mg, time infinity; in short: as §3
Homo sapiens [24] = assay: Inhibition of HMG-CoA reductase in human assessed as decrease in AUC (0 to 24 hrs) of mevalonate level in plasma at 10 mg administered as single dose relative to control; assay type: functional
Homo sapiens [25] = assay: Inhibition of HMG-CoA reductase in human assessed as decrease in AUC (0 to 72 hrs) of mevalonate level in plasma at 10 mg administered as single dose relative to control; assay type: functional
Rattus norvegicus [26] = assay: Inhibition of HMG-CoA reductase in Sprague-Dawley rat assessed as reduction of mevalonate level in plasma at 10 mg/kg, po administered as single dose after 24 hrs relative to control; assay type: functional
Plasma [27] = assay: fCmax in human plasma at 10 mg administered as single dose; assay type: ADME, cell-free; in short: as §1
Plasma [28] = assay: fAUC (0 to infinity) in human plasma at 240 mg administered as single dose; assay type: ADME, cell-free; in short: as §1
[29] = Cmax in human plasma at 320 mg administered as single dose; assay type: ADME, organism-based; parameters: dose 320 mg; in short: as §3

Kp uu [1]	fAUC (Canis familiaris [3])	fAUC (Canis familiaris [4])	half-life [6]	Vd [9]	IC50 [10]	Vd [11]	fCmax (Rattus norvegicus [14])	clearance [16]	clearance [17]	fAUC (Rattus norvegicus [18])	bioavailability [20]	Structure (SMILES)	inhibition (INH) (Homo sapiens [8])	also measured
30												CC(C)c1nc(N(C)S(C)(=O)=O)nc(-c2ccc(F)cc2)c1/C=C/[C@@H](O)C[C@@H](O)CC(=O)O [ROSUVASTATIN]		
	64 ng·h/mL	28 ng·h/mL	0.78 h	0.1 L/kg	1 nM	0.14 L/kg	1.3 ng/mL	27 mL/min/kg	19 mL/min/kg	6.4 ng·h/mL	44%	Cc1ccc(CNC(=O)c2nn(-c3ccc(F)cc3)c(CC[C@@H](O)C[C@@H](O)CC(=O)O)c2C(C)C)cc1	-41%	fAUC (Plasma [2]): 1280 ng·h/mL; inhibition (INH) (Homo sapiens [5]): -16%; inhibition (INH) (Homo sapiens [7]): -55%; fCmax (Plasma [12]): 10 ng/mL; half-life [13]: 6.28 h; half-life [15]: 2.55 h; Cmax [19]: 740 ng/mL
41	51 ng·h/mL	293 ng·h/mL	0.27 h	0.1 L/kg	1.2 nM	0.17 L/kg	2 ng/mL	39 mL/min/kg	25 mL/min/kg	2.7 ng·h/mL	2.2%	O=C([O-])C[C@H](O)C[C@H](O)CCn1c(-c2ccc(F)cc2)nc(C(=O)NCc2cccc(F)c2)c1C1CC1.[Na+]	-39%	fCmax (Plasma [21]): 12.8 ng/mL; AUC(0-inf) [22]: 2.71 ng·h/mL; AUC(0-inf) [23]: 27.2 ng·h/mL; inhibition (INH) (Homo sapiens [24]): -25%; inhibition (INH) (Homo sapiens [25]): -13%; inhibition in vivo at 10 mg/kg (Rattus norvegicus [26]): 47%; fCmax (Plasma [27]): 0.1 ng/mL; fAUC (Plasma [28]): 7.89 ng·h/mL; Cmax [29]: 44.1 ng/mL

Source: ChEMBL document CHEMBL1781963, “Discovery of novel hepatoselective HMG-CoA reductase inhibitors for treating hypercholesterolemia: a bench-to-bedside case study on tissue selective drug distribution” (Bioorg Med Chem Lett, 2011)
